# Test results from ChEMBL document CHEMBL2057152, “Synthesis and antibacterial activity against Clostridium difficile of novel demethylvancomycin derivatives” (2012).
# What was measured:
# Format in all cases: functional
# [1] = test system: Clostridioides difficile; assay: Antibacterial activity against Clostridium difficile IQCC 23903 after 16 hrs by two-fold serial dilution method; details: IQCC 23903, 16 h
# Procedure, shortened: (§1)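 CLSI agar dilution MIC. Compounds are dissolved in 50% water in DMSO as a stock, twofold serially diluted in sterile water, then diluted 10-fold into Mueller-Hinton agar. Organisms are grown in MH broth at 35 °C for 8 h and adjusted to 0.5 McFarland. They are applied to the drug-containing plates by multipoint inoculator and incubated at 35 °C for 16 h. Vancomycin and demethylvancomycin serve as controls.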
# [2] = Antibacterial activity against Clostridium difficile ATCC 43255 after 16 hrs by two-fold serial dilution method; details: Clostridioides difficile, ATCC 43255, 16 h; procedure, shortened: as §1
# [3] = test system: Enterococcus faecalis; assay: Antibacterial activity against Enterococcus faecalis ATCC 700802 after 16 hrs by two-fold serial dilution method; details: ATCC 700802, 16 h; procedure, shortened: as §1
# [4] = test system: Clostridioides difficile; assay: Antibacterial activity against Clostridium difficile ATCC 700792 after 16 hrs by two-fold serial dilution method; details: ATCC 700792, 16 h; procedure, shortened: as §1
# [5] = test system: Clostridioides difficile; assay: Antibacterial activity against Clostridium difficile ATCC 700057 after 16 hrs by two-fold serial dilution method; details: ATCC 700057, 16 h; procedure, shortened: as §1
# [6] = test system: Clostridioides difficile; assay: Ratio of MIC for demethylvancomycin to compound MIC for Clostridium difficile ATCC 700792 after 16 hrs by two-fold serial dilution method
# [7] = test system: Clostridioides difficile; assay: Ratio of MIC for demethylvancomycin to compound MIC for Clostridium difficile IQCC 23903 after 16 hrs by two-fold serial dilution method
# [8] = test system: Clostridioides difficile; assay: Ratio of MIC for vancomycin to compound MIC for Clostridium difficile IQCC 23903 after 16 hrs by two-fold serial dilution method
# [9] = test system: Clostridioides difficile; assay: Ratio of MIC for vancomycin to compound MIC for Clostridium difficile ATCC 700057 after 16 hrs by two-fold serial dilution method
# [10] = test system: Clostridioides difficile; assay: Ratio of MIC for vancomycin to compound MIC for Clostridium difficile ATCC 700792 after 16 hrs by two-fold serial dilution method
# [11] = test system: Clostridioides difficile; assay: Ratio of MIC for vancomycin to compound MIC for Clostridium difficile ATCC 43255 after 16 hrs by two-fold serial dilution method
# [12] = test system: Clostridioides difficile; assay: Ratio of MIC for demethylvancomycin to compound MIC for Clostridium difficile ATCC 43255 after 16 hrs by two-fold serial dilution method
# [13] = test system: Clostridioides difficile; assay: Ratio of MIC for demethylvancomycin to compound MIC for Clostridium difficile ATCC 700057 after 16 hrs by two-fold serial dilution method
SMILES,MIC [1],MIC [2],MIC [3],MIC [4],MIC [5],Ratio [6],Ratio [7],Ratio [8],Ratio [9],Ratio [10],Ratio [11],Ratio [12],Ratio [13]
CC(C)CCN[C@@]1(C)C[C@H](O[C@H]2[C@H](Oc3c4cc5cc3Oc3ccc(cc3Cl)[C@@H](O)[C@@H](NC(=O)[C@H](N)CC(C)C)C(=O)N[C@@H](CC(N)=O)C(=O)N[C@H]5C(=O)N[C@H]3C(=O)N[C@H](C(=O)N[C@H](C(=O)O)c5cc(O)cc(O)c5-c5cc3ccc5O)[C@H](O)c3ccc(c(Cl)c3)O4)O[C@H](CO)[C@@H](O)[C@@H]2O)O[C@@H](C)[C@H]1O,0.5 µg/mL,1 µg/mL,32 µg/mL,1 µg/mL,1 µg/mL,,,,,,,,
CC(C)C[C@@H](N)C(=O)N[C@H]1C(=O)N[C@@H](CC(N)=O)C(=O)N[C@H]2C(=O)N[C@H]3C(=O)N[C@H](C(=O)N[C@H](C(=O)O)c4cc(O)cc(O)c4-c4cc3ccc4O)[C@H](O)c3ccc(c(Cl)c3)Oc3cc2cc(c3O[C@@H]2O[C@H](CO)[C@@H](O)[C@H](O)[C@H]2O[C@H]2C[C@](C)(NCCC(C)CC(C)(C)C)[C@H](O)[C@H](C)O2)Oc2ccc(cc2Cl)[C@H]1O (stereo partly specified),0.25 µg/mL,0.5 µg/mL,8 µg/mL,0.5 µg/mL,0.25 µg/mL,2,2,2,2,2,2,2,2
CCCCCCCN[C@@]1(C)C[C@H](O[C@H]2[C@H](Oc3c4cc5cc3Oc3ccc(cc3Cl)[C@@H](O)[C@@H](NC(=O)[C@H](N)CC(C)C)C(=O)N[C@@H](CC(N)=O)C(=O)N[C@H]5C(=O)N[C@H]3C(=O)N[C@H](C(=O)N[C@H](C(=O)O)c5cc(O)cc(O)c5-c5cc3ccc5O)[C@H](O)c3ccc(c(Cl)c3)O4)O[C@H](CO)[C@@H](O)[C@@H]2O)O[C@@H](C)[C@H]1O,0.25 µg/mL,0.5 µg/mL,8 µg/mL,0.5 µg/mL,0.25 µg/mL,2,2,2,2,2,2,2,2
CC(C)C[C@@H](N)C(=O)N[C@H]1C(=O)N[C@@H](CC(N)=O)C(=O)N[C@H]2C(=O)N[C@H]3C(=O)N[C@H](C(=O)N[C@H](C(=O)O)c4cc(O)cc(O)c4-c4cc3ccc4O)[C@H](O)c3ccc(c(Cl)c3)Oc3cc2cc(c3O[C@@H]2O[C@H](CO)[C@@H](O)[C@H](O)[C@H]2O[C@H]2C[C@](C)(NCC3CCCCC3)[C@H](O)[C@H](C)O2)Oc2ccc(cc2Cl)[C@H]1O,0.5 µg/mL,1 µg/mL,16 µg/mL,1 µg/mL,0.5 µg/mL,,,,,,,,
CN[C@H](CC(C)C)C(=O)N[C@H]1C(=O)N[C@@H](CC(N)=O)C(=O)N[C@H]2C(=O)N[C@H]3C(=O)N[C@H](C(=O)N[C@H](C(=O)O)c4cc(O)cc(O)c4-c4cc3ccc4O)[C@H](O)c3ccc(c(Cl)c3)Oc3cc2cc(c3O[C@@H]2O[C@H](CO)[C@@H](O)[C@H](O)[C@H]2O[C@H]2C[C@](C)(N)[C@H](O)[C@H](C)O2)Oc2ccc(cc2Cl)[C@H]1O [VANCOMYCIN],0.5 µg/mL,1 µg/mL,32 µg/mL,1 µg/mL,0.5 µg/mL,,,,,,,,
CCCCCCCCCCCCCN[C@@]1(C)C[C@H](O[C@H]2[C@H](Oc3c4cc5cc3Oc3ccc(cc3Cl)[C@@H](O)[C@@H](NC(=O)[C@H](N)CC(C)C)C(=O)N[C@@H](CC(N)=O)C(=O)N[C@H]5C(=O)N[C@H]3C(=O)N[C@H](C(=O)N[C@H](C(=O)O)c5cc(O)cc(O)c5-c5cc3ccc5O)[C@H](O)c3ccc(c(Cl)c3)O4)O[C@H](CO)[C@@H](O)[C@@H]2O)O[C@@H](C)[C@H]1O,1 µg/mL,1 µg/mL,4 µg/mL,2 µg/mL,2 µg/mL,,,,,,,,
CC(C)=CCC/C(C)=C/CN[C@@]1(C)C[C@H](O[C@H]2[C@H](Oc3c4cc5cc3Oc3ccc(cc3Cl)[C@@H](O)[C@@H](NC(=O)[C@H](N)CC(C)C)C(=O)N[C@@H](CC(N)=O)C(=O)N[C@H]5C(=O)N[C@H]3C(=O)N[C@H](C(=O)N[C@H](C(=O)O)c5cc(O)cc(O)c5-c5cc3ccc5O)[C@H](O)c3ccc(c(Cl)c3)O4)O[C@H](CO)[C@@H](O)[C@@H]2O)O[C@@H](C)[C@H]1O,0.5 µg/mL,0.5 µg/mL,16 µg/mL,0.5 µg/mL,0.5 µg/mL,,,,,,,,
CC(C)C[C@@H](N)C(=O)N[C@H]1C(=O)N[C@@H](CC(N)=O)C(=O)N[C@H]2C(=O)N[C@H]3C(=O)N[C@H](C(=O)N[C@H](C(=O)O)c4cc(O)cc(O)c4-c4cc3ccc4O)[C@H](O)c3ccc(c(Cl)c3)Oc3cc2cc(c3O[C@@H]2O[C@H](CO)[C@@H](O)[C@H](O)[C@H]2O[C@H]2C[C@](C)(NCc3cccs3)[C@H](O)[C@H](C)O2)Oc2ccc(cc2Cl)[C@H]1O,0.5 µg/mL,0.5 µg/mL,32 µg/mL,0.5 µg/mL,0.5 µg/mL,,,,,,,,
COc1ccc(CN[C@@]2(C)C[C@H](O[C@H]3[C@H](Oc4c5cc6cc4Oc4ccc(cc4Cl)[C@@H](O)[C@@H](NC(=O)[C@H](N)CC(C)C)C(=O)N[C@@H](CC(N)=O)C(=O)N[C@H]6C(=O)N[C@H]4C(=O)N[C@H](C(=O)N[C@H](C(=O)O)c6cc(O)cc(O)c6-c6cc4ccc6O)[C@H](O)c4ccc(c(Cl)c4)O5)O[C@H](CO)[C@@H](O)[C@@H]3O)O[C@@H](C)[C@H]2O)cc1,0.5 µg/mL,0.5 µg/mL,16 µg/mL,1 µg/mL,0.5 µg/mL,,,,,,,,
CC(C)C[C@@H](N)C(=O)N[C@H]1C(=O)N[C@@H](CC(N)=O)C(=O)N[C@H]2C(=O)N[C@H]3C(=O)N[C@H](C(=O)N[C@H](C(=O)O)c4cc(O)cc(O)c4-c4cc3ccc4O)[C@H](O)c3ccc(c(Cl)c3)Oc3cc2cc(c3O[C@@H]2O[C@H](CO)[C@@H](O)[C@H](O)[C@H]2O[C@H]2C[C@](C)(NCc3ccc(F)cc3)[C@H](O)[C@H](C)O2)Oc2ccc(cc2Cl)[C@H]1O,0.5 µg/mL,0.5 µg/mL,16 µg/mL,0.5 µg/mL,0.5 µg/mL,,,,,,,,
CC(C)C[C@@H](N)C(=O)N[C@H]1C(=O)N[C@@H](CC(N)=O)C(=O)N[C@H]2C(=O)N[C@H]3C(=O)N[C@H](C(=O)N[C@H](C(=O)O)c4cc(O)cc(O)c4-c4cc3ccc4O)[C@H](O)c3ccc(c(Cl)c3)Oc3cc2cc(c3O[C@@H]2O[C@H](CO)[C@@H](O)[C@H](O)[C@H]2O[C@H]2C[C@](C)(NCc3cc4ccccc4o3)[C@H](O)[C@H](C)O2)Oc2ccc(cc2Cl)[C@H]1O,0.5 µg/mL,1 µg/mL,8 µg/mL,1 µg/mL,0.5 µg/mL,,,,,,,,
CCC(CC)CN[C@@]1(C)C[C@H](O[C@H]2[C@H](Oc3c4cc5cc3Oc3ccc(cc3Cl)[C@@H](O)[C@@H](NC(=O)[C@H](N)CC(C)C)C(=O)N[C@@H](CC(N)=O)C(=O)N[C@H]5C(=O)N[C@H]3C(=O)N[C@H](C(=O)N[C@H](C(=O)O)c5cc(O)cc(O)c5-c5cc3ccc5O)[C@H](O)c3ccc(c(Cl)c3)O4)O[C@H](CO)[C@@H](O)[C@@H]2O)O[C@@H](C)[C@H]1O,2 µg/mL,2 µg/mL,32 µg/mL,2 µg/mL,2 µg/mL,,,,,,,,
CC(C)C[C@@H](N)C(=O)N[C@@H]1C(=O)N[C@@H](CC(N)=O)C(=O)N[C@H]2C(=O)N[C@H]3C(=O)N[C@H](C(=O)N[C@H](C(=O)O)c4cc(O)cc(O)c4-c4cc3ccc4O)[C@H](O)c3ccc(c(Cl)c3)Oc3cc2cc(c3O[C@@H]2O[C@H](CO)[C@@H](O)[C@H](O)[C@H]2O[C@H]2C[C@](C)(N)C(O)[C@H](C)O2)Oc2ccc(cc2Cl)[C@H]1O (stereo partly specified) [DEMETHYLVANCOMYCIN],0.5 µg/mL,0.5 µg/mL,> 32 µg/mL,0.5 µg/mL,0.5 µg/mL,,,,,,,,
CC(C)C[C@@H](N)C(=O)N[C@H]1C(=O)N[C@@H](CC(N)=O)C(=O)N[C@H]2C(=O)N[C@H]3C(=O)N[C@H](C(=O)N[C@H](C(=O)O)c4cc(O)cc(O)c4-c4cc3ccc4O)[C@H](O)c3ccc(c(Cl)c3)Oc3cc2cc(c3O[C@@H]2O[C@H](CO)[C@@H](O)[C@H](O)[C@H]2O[C@H]2C[C@](C)(NCc3ccco3)[C@H](O)[C@H](C)O2)Oc2ccc(cc2Cl)[C@H]1O,0.5 µg/mL,0.5 µg/mL,32 µg/mL,0.5 µg/mL,0.5 µg/mL,,,,,,,,
